Assay results as given in ChEMBL document CHEMBL5678805, “Intermittent administration of MEK inhibitor GDC-0973 plus PI3K inhibitor GDC-0941 triggers robust apoptosis and tumor growth inhibition” (Cancer Res, 2012).
Active and inactive are the calls of the source. No cut-off for these calls is given here.

Key:
Aurora kinase A = Aurora kinase A (Homo sapiens, UniProt O14965); experiment: Inhibition of AuroraA (unknown origin)
[1] = target: Epidermal growth factor receptor (Homo sapiens, UniProt P00533); experiment: Inhibition of EGFR (unknown origin)
Ephrin type-A receptor 4 = Ephrin type-A receptor 4 (Homo sapiens, UniProt P54764); experiment: Inhibition of EphA4 (unknown origin)
[2] = target: Fibroblast growth factor receptor 1 (Homo sapiens, UniProt P11362); experiment: Inhibition of FGFR1 (unknown origin)
[3] = target: Mitogen-activated protein kinase kinase kinase kinase 3 (Homo sapiens, UniProt Q8IVH8); experiment: Inhibition of MAP4K3 (unknown origin)
[4] = target: Mitogen-activated protein kinase kinase kinase 9 (Homo sapiens, UniProt P80192); experiment: Inhibition of MLK1 (unknown origin)
[5] = target: Serine/threonine-protein kinase Nek7 (Homo sapiens, UniProt Q8TDX7); experiment: Inhibition of NEK7 (unknown origin)
[6] = target: PAS domain-containing serine/threonine-protein kinase (Homo sapiens, UniProt Q96RG2); experiment: Inhibition of PASK (unknown origin)
[7] = target: Phosphatidylinositol 4,5-bisphosphate 3-kinase catalytic subunit alpha isoform (Homo sapiens, UniProt P42336); experiment: Inhibition of PI3Kalpha (unknown origin)
[8] = Inhibition of PKA (unknown origin); set-up: species or system Homo sapiens
[9] = target: Protein kinase C beta type (Homo sapiens, UniProt P05771); experiment: Inhibition of PKCbeta2 (unknown origin)
[10] = target: BDNF/NT-3 growth factors receptor (Homo sapiens, UniProt Q16620); experiment: Inhibition of TrkB (unknown origin)
HCT-116 = experiment: Antitumor activity against human HCT-116 cells harboring KRAS G13D/PIK3CA […]/CTNNB1 S45del/CDKN2A G23fs mutant xenografted in mouse assessed as tumor growth inhibition at 10 mg/kg, po; type: functional; conditions: read-out: TGI
Summary of the method: (§1)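 Single-agent dose ranging in human tumor xenograft mice at 2.5, 5 or 10 mg/kg oral. Tumor volume was measured by caliper as (L×W×W)/2. %TGI = 100×[1 − AUC(treatment/d)/AUC(vehicle/d)] from the fitted growth curve per dose group, relative to vehicle.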

Calu-6 = experiment: Antitumor activity against human Calu-6 cells harboring KRAS Q61K and TP53 R196 mutant xenografted in mouse assessed as tumor growth inhibition at 10 mg/kg, po; type: functional; conditions: read-out: TGI; summary of the method: as §1
CWR22R [11] = experiment: Antitumor activity against human 22Rv1 cells harboring PIK3CA Q546R/TP53 Q331R mutant xenografted in mouse assessed as tumor growth inhibition at 5 mg/kg, po; type: functional; conditions: read-out: TGI
CWR22R [12] = experiment: Antitumor activity against human 22Rv1 cells harboring PIK3CA Q546R/TP53 Q331R mutant xenografted in mouse assessed as tumor growth inhibition at 10 mg/kg, po; type: functional; conditions: read-out: TGI
[13] = Antiproliferative activity against human SK-MEL-23 cells assessed reduction in cell viability incubated for 4 days in presence of 4-(2-(1H-indazol-4-yl)-6-((4-(methylsulfonyl)piperazin-1-yl)methyl)thieno[3,2-d]pyrimidin-4-yl)morpholine by celltiter-glo assay; type: functional; conditions: time 4 day
Summary of the method: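 4-day CellTiter-Glo viability read-out on melanoma lines, cells exposed to increasing concentrations of each inhibitor alone and in combination.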

A2058 [14] = experiment: Antitumor activity against human A2058 cells xenografted in mouse assessed as decrease in pS6 level at 5 mg/kg, po administered for 4 days and measured after 2 hrs in presence of 4-(2-(1H-indazol-4-yl)-6-((4-(methylsulfonyl)piperazin-1-yl)methyl)thieno[3,2-d]pyrimidin-4-yl)morpholine; type: functional, organism-based; conditions: time 98.0 hrs
A-375 = experiment: Antitumor activity against human A-375 cells xenografted in mouse assessed as decrease in pS6 level at 5 mg/kg, po administered for 4 days and measured after 2 hrs in presence of 4-(2-(1H-indazol-4-yl)-6-((4-(methylsulfonyl)piperazin-1-yl)methyl)thieno[3,2-d]pyrimidin-4-yl)morpholine; type: functional, organism-based; conditions: time 98.0 hrs
[15] = Antitumor activity against human A375.X1 cells xenografted in mouse assessed as tumor growth inhibition at 3 mg/kg, po administered once a day for 21 days in presence of 4-(2-(1H-indazol-4-yl)-6-((4-(methylsulfonyl)piperazin-1-yl)methyl)thieno[3,2-d]pyrimidin-4-yl)morpholine; type: functional; conditions: A375.X1, 504 h, time 21 day, read-out: TGI
Summary of the method: (§2)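 Human tumor xenografts in mice. Drugs given orally, as single agents or combined with the PI3K inhibitor. Schedules were daily (QD) or every third day (Q3D) over 21 days. Tumor volume was measured by caliper as (L×W×W)/2. %TGI = 100×[1 − AUC(treatment/d)/AUC(vehicle/d)] from fitted growth curves, with group means. Tumor lysates were immunoblotted for pS6.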

NCI-H2122 [16] = experiment: Antitumor activity against human NCI-H2122 cells xenografted in mouse assessed as tumor growth inhibition at 5 mg/kg, po administered once a day for 21 days in presence of 4-(2-(1H-indazol-4-yl)-6-((4-(methylsulfonyl)piperazin-1-yl)methyl)thieno[3,2-d]pyrimidin-4-yl)morpholine; type: functional; conditions: NCI-H2122, 504 h, time 21 day, read-out: TGI
Summary of the method: (§3)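 Mice bearing NCI-H2122 xenografts were given MEK inhibitor, PI3K inhibitor, or both, orally once daily for 21 consecutive days at the doses labeled. Caliper tumor volumes were calculated as (L×W×W)/2. %TGI was derived from the AUC of the fitted growth curve per day relative to vehicle.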

A2058 [17] = experiment: Antitumor activity against human A2058 cells xenografted in mouse assessed as tumor growth inhibition at 15 mg/kg, po administered every third day for 21 days in presence of 4-(2-(1H-indazol-4-yl)-6-((4-(methylsulfonyl)piperazin-1-yl)methyl)thieno[3,2-d]pyrimidin-4-yl)morpholine; type: functional; conditions: A2058, 504 h, time 21 day, read-out: TGI; summary of the method: as §2
NCI-H2122 [18] = experiment: Antitumor activity against human NCI-H2122 cells xenografted in mouse assessed as tumor growth inhibition at 20 mg/kg, po administered once a day for 21 days; type: functional; conditions: NCI-H2122, 504 h, time 21 day, read-out: TGI; summary of the method: as §3
[19] = Antitumor activity against human A375.X1 cells xenografted in mouse assessed as tumor growth inhibition at 15 mg/kg, po administered every third day for 21 days in presence of 4-(2-(1H-indazol-4-yl)-6-((4-(methylsulfonyl)piperazin-1-yl)methyl)thieno[3,2-d]pyrimidin-4-yl)morpholine; type: functional; conditions: A375.X1, 504 h, time 21 day, read-out: TGI; summary of the method: as §2
A2058 [20] = experiment: Antitumor activity against human A2058 cells xenografted in mouse assessed as tumor growth inhibition at 20 mg/kg, po administered every third day for 21 days in presence of 4-(2-(1H-indazol-4-yl)-6-((4-(methylsulfonyl)piperazin-1-yl)methyl)thieno[3,2-d]pyrimidin-4-yl)morpholine; type: functional; conditions: A2058, 504 h, time 21 day, read-out: TGI; summary of the method: as §2
DLD-1 = experiment: Antitumor activity against human DLD-1 cells xenografted in mouse assessed as tumor growth inhibition at 15 mg/kg, po administered once a day for 21 days; type: functional; conditions: DLD-1, 504 h, time 21 day, read-out: TGI; summary of the method: as §2
A2058 [21] = experiment: Antitumor activity against human A2058 cells harboring BRAF V600E/PTEN deletion mutant xenografted in mouse assessed as suppression of ERK phosphorylation at 15 mg/kg, po administered every third day for 21 days and measured after 8 hrs post dose by western blot analysis; type: functional, organism-based; conditions: time 512.0 hrs

BDNF/NT-3 growth factors receptor, sequence (Q16620 whole entry): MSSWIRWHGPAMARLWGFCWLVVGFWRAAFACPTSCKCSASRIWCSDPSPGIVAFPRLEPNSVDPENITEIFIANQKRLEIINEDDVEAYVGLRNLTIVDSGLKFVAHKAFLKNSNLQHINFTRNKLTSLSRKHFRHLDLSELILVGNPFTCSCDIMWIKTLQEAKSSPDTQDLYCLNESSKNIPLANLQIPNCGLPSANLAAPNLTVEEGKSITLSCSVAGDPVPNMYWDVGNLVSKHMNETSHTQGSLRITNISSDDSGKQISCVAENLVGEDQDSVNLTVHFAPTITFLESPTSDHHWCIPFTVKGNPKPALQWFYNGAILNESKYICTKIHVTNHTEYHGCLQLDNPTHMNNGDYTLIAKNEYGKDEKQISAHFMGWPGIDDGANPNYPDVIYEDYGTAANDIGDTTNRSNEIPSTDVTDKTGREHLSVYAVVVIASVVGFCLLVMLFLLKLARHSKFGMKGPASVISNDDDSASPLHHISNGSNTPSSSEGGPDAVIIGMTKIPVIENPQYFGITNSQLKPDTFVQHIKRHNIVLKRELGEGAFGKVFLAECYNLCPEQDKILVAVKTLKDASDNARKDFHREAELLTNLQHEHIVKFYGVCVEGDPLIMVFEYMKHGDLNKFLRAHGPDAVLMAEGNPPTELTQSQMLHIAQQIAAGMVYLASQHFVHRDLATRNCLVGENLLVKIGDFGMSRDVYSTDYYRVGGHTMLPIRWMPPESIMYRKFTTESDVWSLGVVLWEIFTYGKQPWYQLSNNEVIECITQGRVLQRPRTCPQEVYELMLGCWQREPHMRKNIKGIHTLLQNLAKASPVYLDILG
Protein kinase C beta type, sequence (P05771 whole entry): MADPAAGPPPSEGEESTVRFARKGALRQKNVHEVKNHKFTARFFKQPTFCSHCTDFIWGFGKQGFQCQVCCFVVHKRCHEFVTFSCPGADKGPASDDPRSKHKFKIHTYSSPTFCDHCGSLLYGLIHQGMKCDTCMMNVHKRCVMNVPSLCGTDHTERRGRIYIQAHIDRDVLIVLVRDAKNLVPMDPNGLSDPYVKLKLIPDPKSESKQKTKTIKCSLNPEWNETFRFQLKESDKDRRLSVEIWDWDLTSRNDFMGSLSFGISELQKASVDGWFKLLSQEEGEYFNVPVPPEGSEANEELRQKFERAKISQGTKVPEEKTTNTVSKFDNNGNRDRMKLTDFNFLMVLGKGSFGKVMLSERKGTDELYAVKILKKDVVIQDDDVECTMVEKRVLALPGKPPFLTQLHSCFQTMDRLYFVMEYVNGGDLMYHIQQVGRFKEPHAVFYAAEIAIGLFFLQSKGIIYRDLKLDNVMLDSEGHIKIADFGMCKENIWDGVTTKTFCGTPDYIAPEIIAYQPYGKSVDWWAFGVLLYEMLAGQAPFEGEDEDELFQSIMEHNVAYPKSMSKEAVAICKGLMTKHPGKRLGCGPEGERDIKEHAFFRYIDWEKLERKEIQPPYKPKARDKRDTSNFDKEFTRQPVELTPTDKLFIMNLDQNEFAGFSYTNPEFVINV
Ephrin type-A receptor 4, sequence (P54764 whole entry): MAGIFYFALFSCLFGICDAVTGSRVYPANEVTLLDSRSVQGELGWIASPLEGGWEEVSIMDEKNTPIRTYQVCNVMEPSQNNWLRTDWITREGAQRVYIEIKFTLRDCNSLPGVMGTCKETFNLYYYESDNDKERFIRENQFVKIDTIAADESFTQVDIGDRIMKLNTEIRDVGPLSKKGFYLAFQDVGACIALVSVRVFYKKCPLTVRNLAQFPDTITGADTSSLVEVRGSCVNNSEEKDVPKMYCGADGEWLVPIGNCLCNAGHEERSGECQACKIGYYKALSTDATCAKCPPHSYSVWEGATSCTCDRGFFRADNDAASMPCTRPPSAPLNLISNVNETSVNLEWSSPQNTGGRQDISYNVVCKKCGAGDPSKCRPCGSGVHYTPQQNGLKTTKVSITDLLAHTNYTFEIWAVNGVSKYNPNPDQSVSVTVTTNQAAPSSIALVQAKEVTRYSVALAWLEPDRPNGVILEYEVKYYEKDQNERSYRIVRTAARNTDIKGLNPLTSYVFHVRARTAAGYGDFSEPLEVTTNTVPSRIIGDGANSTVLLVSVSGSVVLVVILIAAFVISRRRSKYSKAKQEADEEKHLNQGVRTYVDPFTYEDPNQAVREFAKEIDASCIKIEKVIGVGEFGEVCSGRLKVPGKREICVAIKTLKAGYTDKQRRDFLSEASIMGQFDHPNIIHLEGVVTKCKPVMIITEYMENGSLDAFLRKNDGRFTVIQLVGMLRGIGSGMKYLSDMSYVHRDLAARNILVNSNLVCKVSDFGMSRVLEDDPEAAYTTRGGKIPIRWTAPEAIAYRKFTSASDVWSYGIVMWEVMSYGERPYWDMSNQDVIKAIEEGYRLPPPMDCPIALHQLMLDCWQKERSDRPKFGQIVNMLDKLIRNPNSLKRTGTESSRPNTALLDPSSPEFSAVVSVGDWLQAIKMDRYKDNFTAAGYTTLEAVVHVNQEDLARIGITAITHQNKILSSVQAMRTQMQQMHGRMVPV
PAS domain-containing serine/threonine-protein kinase, sequence (Q96RG2 whole entry, the tested form may be a part, canonical isoform): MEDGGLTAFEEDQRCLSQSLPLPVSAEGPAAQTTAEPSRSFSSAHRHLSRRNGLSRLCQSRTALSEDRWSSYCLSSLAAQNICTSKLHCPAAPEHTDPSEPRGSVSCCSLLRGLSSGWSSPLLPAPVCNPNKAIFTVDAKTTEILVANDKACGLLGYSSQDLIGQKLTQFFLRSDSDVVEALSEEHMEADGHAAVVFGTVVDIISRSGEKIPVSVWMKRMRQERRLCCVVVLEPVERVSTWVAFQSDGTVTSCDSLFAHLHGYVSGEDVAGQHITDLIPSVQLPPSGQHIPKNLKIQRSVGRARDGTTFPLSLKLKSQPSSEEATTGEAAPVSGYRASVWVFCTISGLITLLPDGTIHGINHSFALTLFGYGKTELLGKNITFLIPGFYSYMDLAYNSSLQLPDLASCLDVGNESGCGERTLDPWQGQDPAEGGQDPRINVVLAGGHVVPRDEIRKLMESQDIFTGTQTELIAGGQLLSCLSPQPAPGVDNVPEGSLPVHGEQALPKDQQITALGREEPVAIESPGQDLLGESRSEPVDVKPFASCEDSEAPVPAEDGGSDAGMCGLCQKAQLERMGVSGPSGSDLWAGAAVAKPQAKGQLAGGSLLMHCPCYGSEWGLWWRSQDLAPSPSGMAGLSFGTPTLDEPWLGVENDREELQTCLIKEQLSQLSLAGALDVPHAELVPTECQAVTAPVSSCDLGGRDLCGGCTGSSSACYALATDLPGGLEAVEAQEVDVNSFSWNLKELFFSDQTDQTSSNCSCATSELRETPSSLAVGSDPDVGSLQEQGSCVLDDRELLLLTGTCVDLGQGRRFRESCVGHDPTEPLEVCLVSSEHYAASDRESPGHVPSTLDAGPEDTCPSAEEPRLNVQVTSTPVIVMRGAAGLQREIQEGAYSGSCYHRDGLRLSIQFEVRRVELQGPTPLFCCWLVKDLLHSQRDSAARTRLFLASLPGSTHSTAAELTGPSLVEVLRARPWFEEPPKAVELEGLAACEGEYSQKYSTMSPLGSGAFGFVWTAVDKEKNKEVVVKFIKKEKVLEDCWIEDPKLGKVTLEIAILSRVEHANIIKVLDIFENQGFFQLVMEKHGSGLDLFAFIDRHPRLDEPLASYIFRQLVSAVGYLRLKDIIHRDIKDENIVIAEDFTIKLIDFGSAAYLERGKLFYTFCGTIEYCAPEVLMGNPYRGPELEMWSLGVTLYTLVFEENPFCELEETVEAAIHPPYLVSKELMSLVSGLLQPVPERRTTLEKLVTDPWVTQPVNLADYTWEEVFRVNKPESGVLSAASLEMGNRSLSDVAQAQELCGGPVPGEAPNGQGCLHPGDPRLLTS
Mitogen-activated protein kinase kinase kinase 9, sequence (P80192 whole entry): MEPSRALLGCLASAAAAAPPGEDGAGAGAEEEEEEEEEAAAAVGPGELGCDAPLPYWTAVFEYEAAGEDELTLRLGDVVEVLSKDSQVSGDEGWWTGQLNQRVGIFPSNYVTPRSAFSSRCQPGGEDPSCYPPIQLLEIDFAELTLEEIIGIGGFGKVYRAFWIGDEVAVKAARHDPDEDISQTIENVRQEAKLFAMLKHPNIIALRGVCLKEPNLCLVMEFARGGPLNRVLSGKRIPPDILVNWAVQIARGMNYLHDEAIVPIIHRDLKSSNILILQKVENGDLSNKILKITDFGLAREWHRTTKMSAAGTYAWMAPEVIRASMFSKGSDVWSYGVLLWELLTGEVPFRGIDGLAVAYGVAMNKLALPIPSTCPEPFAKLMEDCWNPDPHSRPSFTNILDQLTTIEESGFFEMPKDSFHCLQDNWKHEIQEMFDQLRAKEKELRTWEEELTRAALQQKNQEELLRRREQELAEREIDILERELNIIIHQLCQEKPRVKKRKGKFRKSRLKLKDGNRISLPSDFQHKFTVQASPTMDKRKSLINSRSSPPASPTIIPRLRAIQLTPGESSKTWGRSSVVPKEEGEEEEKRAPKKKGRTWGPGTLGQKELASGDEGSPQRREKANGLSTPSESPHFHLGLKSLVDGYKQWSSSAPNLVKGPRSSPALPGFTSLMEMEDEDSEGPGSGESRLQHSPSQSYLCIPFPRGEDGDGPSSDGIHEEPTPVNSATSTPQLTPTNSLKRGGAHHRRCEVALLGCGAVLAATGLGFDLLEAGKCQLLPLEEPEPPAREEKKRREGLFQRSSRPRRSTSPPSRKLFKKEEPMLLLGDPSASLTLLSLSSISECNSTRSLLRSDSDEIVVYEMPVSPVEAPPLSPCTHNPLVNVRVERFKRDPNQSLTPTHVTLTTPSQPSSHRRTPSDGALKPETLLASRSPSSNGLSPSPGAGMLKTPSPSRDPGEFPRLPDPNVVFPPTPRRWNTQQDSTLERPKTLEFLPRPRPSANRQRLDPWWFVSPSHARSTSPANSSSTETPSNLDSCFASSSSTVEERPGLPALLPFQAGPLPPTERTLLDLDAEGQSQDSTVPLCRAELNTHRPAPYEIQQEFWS

IC50 (Aurora kinase A): > 10 µM
IC50 [1]: > 10 µM
IC50 (Ephrin type-A receptor 4): > 10 µM
IC50 [2]: > 10 µM
IC50 [3]: > 10 µM
IC50 [4]: > 10 µM
IC50 [5]: > 10 µM
IC50 [6]: > 10 µM
IC50 [7]: > 10 µM
IC50 [8]: > 10 µM
IC50 [9]: > 10 µM
IC50 [10]: > 10 µM
SMILES: O=C(c1ccc(F)c(F)c1Nc1ccc(I)cc1F)N1CC(O)([C@@H]2CCCCN2)C1 [COBIMETINIB]
inhibition in vivo at 10 mg/kg (HCT-116): 84.5%
inhibition in vivo at 10 mg/kg (Calu-6): 44%
inhibition in vivo at 5 mg/kg (CWR22R [11]): 106%
inhibition in vivo at 10 mg/kg (CWR22R [12]): 82.5%
Activity [13]: 60%
Activity (A2058 [14]): Active
Activity (A-375): Active
inhibition in vivo at 3 mg/kg [15]: 69%
inhibition in vivo at 5 mg/kg (NCI-H2122 [16]): 75%
inhibition in vivo at 15 mg/kg (A2058 [17]): 83%
inhibition in vivo at 20 mg/kg (NCI-H2122 [18]): 61%
inhibition in vivo at 15 mg/kg [19]: 122%
inhibition in vivo at 20 mg/kg (A2058 [20]): 83%
inhibition in vivo at 15 mg/kg (DLD-1): 2%
Activity (A2058 [21]): Active
